{"source": "ChEMBL document CHEMBL5661979", "about": "“Pharmacological inhibition of BMK1 suppresses tumor growth through promyelocytic leukemia protein” (Cancer Cell, 2010)", "type_in_all_cases": "subcellular", "key": {"[1]": {"target": "Interleukin-1 receptor-associated kinase 1 (Homo sapiens, UniProt P51617)", "sequence (P51617 whole entry)": "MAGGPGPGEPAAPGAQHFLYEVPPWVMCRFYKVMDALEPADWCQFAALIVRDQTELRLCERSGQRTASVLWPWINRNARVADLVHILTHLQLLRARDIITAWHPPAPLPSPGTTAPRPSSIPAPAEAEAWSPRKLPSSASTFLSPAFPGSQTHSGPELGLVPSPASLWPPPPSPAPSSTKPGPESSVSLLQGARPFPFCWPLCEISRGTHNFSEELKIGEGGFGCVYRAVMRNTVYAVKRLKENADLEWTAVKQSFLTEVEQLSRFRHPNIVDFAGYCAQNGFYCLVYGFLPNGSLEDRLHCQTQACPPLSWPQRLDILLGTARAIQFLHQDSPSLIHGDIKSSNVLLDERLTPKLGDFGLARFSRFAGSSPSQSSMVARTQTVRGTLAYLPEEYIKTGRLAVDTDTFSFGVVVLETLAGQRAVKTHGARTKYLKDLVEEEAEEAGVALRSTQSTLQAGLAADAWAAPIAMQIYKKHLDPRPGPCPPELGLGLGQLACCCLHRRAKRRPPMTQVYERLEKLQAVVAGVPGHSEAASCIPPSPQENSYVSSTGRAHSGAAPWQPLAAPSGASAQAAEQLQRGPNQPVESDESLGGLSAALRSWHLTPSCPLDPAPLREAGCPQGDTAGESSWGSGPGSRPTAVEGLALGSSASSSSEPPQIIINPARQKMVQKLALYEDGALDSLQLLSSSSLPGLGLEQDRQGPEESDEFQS", "assay": "Inhibition of IRAK1 in human HeLa cells lysate pre incubated for 15 mins followed by ATP acyl phosphate probe addition and measured after 10 mins by LC-MS/MS analysis"}, "[2]": {"target": "Non-receptor tyrosine-protein kinase TNK1 (Homo sapiens, UniProt Q13470)", "sequence (Q13470 whole entry)": "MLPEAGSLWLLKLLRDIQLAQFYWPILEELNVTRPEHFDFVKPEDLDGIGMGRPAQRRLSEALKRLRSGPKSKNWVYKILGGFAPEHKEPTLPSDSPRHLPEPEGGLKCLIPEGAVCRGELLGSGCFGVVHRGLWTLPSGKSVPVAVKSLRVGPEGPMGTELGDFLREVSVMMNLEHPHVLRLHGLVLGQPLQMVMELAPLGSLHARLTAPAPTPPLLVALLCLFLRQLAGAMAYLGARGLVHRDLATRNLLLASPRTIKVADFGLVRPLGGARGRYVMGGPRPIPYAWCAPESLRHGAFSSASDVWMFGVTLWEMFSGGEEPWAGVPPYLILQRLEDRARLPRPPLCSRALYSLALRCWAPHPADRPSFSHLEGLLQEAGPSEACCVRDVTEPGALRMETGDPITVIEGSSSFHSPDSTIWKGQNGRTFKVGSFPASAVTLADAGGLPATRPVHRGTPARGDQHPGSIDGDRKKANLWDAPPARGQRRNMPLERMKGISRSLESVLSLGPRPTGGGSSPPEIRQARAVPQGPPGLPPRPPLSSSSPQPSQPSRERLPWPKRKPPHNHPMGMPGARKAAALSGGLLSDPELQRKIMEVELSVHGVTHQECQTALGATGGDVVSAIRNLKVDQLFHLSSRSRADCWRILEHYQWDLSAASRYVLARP", "assay": "Inhibition of TNK1 in human HeLa cells lysate pre incubated for 15 mins followed by ADP acyl phosphate probe addition and measured after 10 mins by LC-MS/MS analysis"}, "[3]": {"target": "T1, Serine/threonine-protein kinase Nek9 (Homo sapiens) (UniProt Q8TD19)", "T1 sequence (whole entry)": "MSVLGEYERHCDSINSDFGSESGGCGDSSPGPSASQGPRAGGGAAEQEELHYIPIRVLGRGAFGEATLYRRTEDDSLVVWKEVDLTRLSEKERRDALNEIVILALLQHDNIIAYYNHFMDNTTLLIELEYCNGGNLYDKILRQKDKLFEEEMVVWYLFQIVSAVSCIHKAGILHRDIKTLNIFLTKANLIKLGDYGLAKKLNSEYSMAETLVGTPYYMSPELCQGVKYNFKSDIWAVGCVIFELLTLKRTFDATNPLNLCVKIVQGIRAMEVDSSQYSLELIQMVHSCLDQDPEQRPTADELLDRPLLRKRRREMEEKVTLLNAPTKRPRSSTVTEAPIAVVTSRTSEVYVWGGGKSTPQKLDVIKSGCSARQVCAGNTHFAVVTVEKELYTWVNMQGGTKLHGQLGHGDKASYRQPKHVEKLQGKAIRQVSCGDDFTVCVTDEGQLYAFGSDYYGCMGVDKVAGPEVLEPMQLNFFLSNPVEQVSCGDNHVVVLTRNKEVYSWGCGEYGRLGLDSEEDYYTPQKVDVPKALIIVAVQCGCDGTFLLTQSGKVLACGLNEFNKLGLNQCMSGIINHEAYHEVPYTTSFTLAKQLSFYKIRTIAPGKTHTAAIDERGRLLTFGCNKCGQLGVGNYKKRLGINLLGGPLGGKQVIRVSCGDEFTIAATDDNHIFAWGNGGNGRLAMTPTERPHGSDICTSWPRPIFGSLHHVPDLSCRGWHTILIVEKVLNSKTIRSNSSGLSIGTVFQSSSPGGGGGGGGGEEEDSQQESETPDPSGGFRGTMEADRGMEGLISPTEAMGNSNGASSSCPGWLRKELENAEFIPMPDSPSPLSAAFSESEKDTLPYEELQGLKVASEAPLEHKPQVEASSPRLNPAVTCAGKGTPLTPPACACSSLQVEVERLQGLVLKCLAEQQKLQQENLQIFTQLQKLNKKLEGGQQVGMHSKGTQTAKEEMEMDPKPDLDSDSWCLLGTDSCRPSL", "assay": "Inhibition of NEK9 in human HeLa cells lysate at 2 uM pre incubated for 15 mins followed by ADP acyl phosphate probe addition and measured after 10 mins by LC-MS/MS analysis relative to control", "details": "time 25.0 min"}, "[4]": {"target": "Ribosomal protein S6 kinase alpha-3 (Homo sapiens, UniProt P51812)", "sequence (P51812 whole entry, the tested form may be a part)": "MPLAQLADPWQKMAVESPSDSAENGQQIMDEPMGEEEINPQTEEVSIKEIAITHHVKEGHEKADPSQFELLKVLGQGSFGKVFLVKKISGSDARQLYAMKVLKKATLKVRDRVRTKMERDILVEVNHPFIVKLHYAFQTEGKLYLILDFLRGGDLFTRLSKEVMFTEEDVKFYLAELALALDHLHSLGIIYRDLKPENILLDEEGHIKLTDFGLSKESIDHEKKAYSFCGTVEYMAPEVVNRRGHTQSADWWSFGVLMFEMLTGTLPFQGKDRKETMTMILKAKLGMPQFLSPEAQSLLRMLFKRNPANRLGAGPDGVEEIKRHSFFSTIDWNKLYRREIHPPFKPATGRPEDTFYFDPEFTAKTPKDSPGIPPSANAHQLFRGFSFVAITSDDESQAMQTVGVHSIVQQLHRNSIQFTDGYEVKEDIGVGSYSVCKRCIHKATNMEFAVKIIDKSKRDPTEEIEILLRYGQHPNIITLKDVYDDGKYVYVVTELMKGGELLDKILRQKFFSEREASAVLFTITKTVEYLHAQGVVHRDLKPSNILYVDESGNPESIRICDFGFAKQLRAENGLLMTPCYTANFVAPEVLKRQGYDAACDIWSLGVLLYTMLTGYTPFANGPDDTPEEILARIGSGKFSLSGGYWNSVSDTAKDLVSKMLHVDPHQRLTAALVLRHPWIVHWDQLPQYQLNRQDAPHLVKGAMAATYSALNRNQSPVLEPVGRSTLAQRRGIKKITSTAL", "assay": "Inhibition of RSK2 domain 1 in human HeLa cells lysate at 2 uM pre incubated for 15 mins followed by ADP acyl phosphate probe addition and measured after 10 mins by LC-MS/MS analysis relative to control", "details": "time 25.0 min"}, "[5]": {"target": "T2, Phosphatidylinositol 5-phosphate 4-kinase type-2 gamma (Homo sapiens) (UniProt Q8TBX8)", "T2 sequence (whole entry)": "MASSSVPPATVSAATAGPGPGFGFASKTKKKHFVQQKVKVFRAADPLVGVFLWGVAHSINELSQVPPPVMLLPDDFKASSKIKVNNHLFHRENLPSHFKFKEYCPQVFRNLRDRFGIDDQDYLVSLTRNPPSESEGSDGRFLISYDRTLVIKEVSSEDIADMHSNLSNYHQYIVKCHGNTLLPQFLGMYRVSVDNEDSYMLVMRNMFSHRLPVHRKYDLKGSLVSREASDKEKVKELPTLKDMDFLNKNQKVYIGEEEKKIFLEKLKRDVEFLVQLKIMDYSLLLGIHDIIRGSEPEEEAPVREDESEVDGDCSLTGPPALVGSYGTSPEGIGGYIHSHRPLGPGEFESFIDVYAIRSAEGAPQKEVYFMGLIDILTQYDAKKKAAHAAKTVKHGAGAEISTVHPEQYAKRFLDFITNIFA", "assay": "Inhibition of PIP5K2C LIP1 site in human HeLa cells lysate at 50 uM pre incubated for 15 mins followed by ATP acyl phosphate probe addition and measured after 10 mins by LC-MS/MS analysis relative to control", "details": "time 25.0 min"}, "[6]": {"target": "Tyrosine-protein kinase ABL (Homo sapiens, UniProt P00519+P42684)", "sequence (P00519 whole entry, looked up)": "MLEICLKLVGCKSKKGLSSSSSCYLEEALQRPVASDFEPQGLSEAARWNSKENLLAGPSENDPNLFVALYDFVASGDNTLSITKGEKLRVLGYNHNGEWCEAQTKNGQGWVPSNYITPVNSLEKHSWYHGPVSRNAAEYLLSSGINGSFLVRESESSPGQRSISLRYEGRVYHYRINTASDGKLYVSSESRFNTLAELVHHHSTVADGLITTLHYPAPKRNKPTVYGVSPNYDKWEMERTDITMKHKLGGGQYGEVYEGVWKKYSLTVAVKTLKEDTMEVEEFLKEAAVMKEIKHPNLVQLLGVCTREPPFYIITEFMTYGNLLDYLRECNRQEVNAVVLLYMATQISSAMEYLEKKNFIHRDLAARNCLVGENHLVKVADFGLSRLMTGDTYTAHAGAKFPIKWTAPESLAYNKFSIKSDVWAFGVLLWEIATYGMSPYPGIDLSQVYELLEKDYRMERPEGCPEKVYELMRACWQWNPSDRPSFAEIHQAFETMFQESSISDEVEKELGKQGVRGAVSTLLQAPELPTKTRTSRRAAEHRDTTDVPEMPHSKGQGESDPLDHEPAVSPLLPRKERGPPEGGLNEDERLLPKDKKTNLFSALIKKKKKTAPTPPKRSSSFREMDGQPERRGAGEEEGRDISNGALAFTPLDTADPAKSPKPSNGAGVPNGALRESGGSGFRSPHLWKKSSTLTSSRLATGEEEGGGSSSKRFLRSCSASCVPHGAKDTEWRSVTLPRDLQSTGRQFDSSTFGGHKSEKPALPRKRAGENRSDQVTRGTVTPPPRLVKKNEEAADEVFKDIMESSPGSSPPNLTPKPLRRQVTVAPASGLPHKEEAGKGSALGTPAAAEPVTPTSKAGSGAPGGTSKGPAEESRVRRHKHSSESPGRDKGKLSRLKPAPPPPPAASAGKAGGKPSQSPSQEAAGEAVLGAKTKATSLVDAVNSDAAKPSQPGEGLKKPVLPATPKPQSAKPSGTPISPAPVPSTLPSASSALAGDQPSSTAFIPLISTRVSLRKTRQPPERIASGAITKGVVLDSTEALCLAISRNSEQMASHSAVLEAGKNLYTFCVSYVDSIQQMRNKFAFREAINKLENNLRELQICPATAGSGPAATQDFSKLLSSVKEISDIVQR", "sequence (P42684 whole entry, looked up)": "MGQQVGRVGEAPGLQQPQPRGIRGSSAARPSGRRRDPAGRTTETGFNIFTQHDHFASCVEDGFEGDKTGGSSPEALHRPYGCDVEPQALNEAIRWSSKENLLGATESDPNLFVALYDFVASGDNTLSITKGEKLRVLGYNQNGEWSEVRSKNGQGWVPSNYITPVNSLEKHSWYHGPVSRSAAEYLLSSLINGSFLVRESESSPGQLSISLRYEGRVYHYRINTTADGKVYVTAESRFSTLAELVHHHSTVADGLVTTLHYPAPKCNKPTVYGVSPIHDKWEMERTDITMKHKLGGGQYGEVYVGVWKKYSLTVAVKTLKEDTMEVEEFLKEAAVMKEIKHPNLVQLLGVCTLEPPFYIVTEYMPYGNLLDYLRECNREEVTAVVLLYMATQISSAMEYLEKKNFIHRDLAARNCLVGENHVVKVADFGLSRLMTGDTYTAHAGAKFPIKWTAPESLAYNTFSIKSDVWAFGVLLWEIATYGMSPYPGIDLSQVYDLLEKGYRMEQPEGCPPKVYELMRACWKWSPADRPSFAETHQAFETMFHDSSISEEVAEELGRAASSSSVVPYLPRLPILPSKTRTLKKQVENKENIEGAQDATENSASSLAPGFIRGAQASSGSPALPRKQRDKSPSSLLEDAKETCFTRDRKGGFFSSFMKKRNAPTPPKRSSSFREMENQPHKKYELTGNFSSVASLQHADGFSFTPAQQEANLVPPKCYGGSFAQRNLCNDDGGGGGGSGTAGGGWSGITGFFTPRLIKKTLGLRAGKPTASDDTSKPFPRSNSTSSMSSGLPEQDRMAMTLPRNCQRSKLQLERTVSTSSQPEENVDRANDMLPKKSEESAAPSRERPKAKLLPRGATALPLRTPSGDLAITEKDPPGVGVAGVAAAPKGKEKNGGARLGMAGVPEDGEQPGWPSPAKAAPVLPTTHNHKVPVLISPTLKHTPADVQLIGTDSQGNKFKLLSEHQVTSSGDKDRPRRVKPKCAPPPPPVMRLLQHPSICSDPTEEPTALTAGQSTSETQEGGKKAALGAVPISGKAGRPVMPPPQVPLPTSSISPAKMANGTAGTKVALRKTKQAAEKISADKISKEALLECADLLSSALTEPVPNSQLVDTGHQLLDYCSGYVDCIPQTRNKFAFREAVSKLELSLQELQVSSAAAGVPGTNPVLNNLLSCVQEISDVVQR", "assay": "Inhibition of ABL1/2 in human HeLa cells lysate at 10 uM pre incubated for 15 mins followed by ATP acyl phosphate probe addition and measured after 10 mins by LC-MS/MS analysis relative to control", "details": "time 25.0 min", "procedure,_shortened": "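HeLa cell lysates (5 mg/mL total protein) were preincubated with inhibitor at 0, 0.8, 2, 10 or 50 μM for 15 min. ATP or ADP acylphosphate probe was then added (5 μM final) for 10 min, and reactions were stopped with urea. Up to four fragment ions per kinase probe-peptide were quantified by targeted MS. % inhibition was taken relative to untreated lysate. Run in duplicate.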"}, "[7]": {"target": "T3, Dual specificity mitogen-activated protein kinase kinase 4 (Homo sapiens) (UniProt P45985)", "T3 sequence (whole entry)": "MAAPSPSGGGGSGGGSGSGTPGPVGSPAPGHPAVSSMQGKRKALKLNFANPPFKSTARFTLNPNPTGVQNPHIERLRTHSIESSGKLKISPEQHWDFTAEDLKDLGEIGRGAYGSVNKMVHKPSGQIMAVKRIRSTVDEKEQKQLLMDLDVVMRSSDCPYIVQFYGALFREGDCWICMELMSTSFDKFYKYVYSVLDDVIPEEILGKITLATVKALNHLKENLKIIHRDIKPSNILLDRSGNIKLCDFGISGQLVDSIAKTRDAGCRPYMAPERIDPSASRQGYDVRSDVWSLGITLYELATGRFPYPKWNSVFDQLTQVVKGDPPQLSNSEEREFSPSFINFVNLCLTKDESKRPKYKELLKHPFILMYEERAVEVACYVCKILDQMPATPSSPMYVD", "assay": "Inhibition of MAP2K4 in human HeLa cells lysate at 10 uM pre incubated for 15 mins followed by ATP acyl phosphate probe addition and measured after 10 mins by LC-MS/MS analysis relative to control", "details": "time 25.0 min"}, "[8]": {"target": "T2, Phosphatidylinositol 5-phosphate 4-kinase type-2 gamma (Homo sapiens)", "assay": "Inhibition of PIP5K2C LIP1 site in human HeLa cells lysate at 2 uM pre incubated for 15 mins followed by ATP acyl phosphate probe addition and measured after 10 mins by LC-MS/MS analysis relative to control", "details": "time 25.0 min"}, "[9]": {"target": "Cyclin-dependent kinase 9 (Homo sapiens, UniProt P50750)", "sequence (P50750 whole entry)": "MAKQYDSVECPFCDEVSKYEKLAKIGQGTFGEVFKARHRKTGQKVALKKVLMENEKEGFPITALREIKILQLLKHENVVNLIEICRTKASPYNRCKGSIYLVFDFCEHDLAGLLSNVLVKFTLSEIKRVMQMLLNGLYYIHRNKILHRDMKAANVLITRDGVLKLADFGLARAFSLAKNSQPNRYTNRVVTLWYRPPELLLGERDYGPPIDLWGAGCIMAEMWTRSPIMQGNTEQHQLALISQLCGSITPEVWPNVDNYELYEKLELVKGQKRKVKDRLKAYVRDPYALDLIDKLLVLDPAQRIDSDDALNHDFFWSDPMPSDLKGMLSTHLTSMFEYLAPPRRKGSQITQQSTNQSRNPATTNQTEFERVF", "assay": "Inhibition of CDK9 in human HeLa cells lysate at 2 uM pre incubated for 15 mins followed by ATP acyl phosphate probe addition and measured after 10 mins by LC-MS/MS analysis relative to control", "details": "time 25.0 min", "procedure,_shortened": "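KiNativ profiling in HeLa lysate (5 mg/mL total protein). Lysate incubated 15 min with inhibitor at 50, 10, 2, 0.8 or 0 μM. ATP or ADP acylphosphate probe then added (5 μM final) and reacted 10 min. Reaction stopped with urea and analysed by targeted MS, using up to four fragment ions per kinase peptide-probe conjugate. % inhibition taken against untreated lysate. Run in duplicate.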"}}}
{"smiles": "CCOc1cc(N2CCC(O)CC2)ccc1Nc1ncc2c(n1)N(C)c1ccccc1C(=O)N2C", "values": [{"measurement": "IC50", "setting": "[1]", "value": "> 50", "unit": "µM"}, {"measurement": "IC50", "setting": "[2]", "value": 10, "unit": "µM"}, {"measurement": "inhibition", "setting": "[3]", "value": 0.3, "unit": "%"}, {"measurement": "inhibition", "setting": "[4]", "value": 4.9, "unit": "%"}, {"measurement": "inhibition", "setting": "[5]", "value": 9.9, "unit": "%"}, {"measurement": "inhibition", "setting": "[6]", "value": 1.7, "unit": "%"}, {"measurement": "inhibition", "setting": "[7]", "value": 3.9, "unit": "%"}, {"measurement": "inhibition", "setting": "[8]", "value": -3.7, "unit": "%"}, {"measurement": "inhibition", "setting": "[9]", "value": 11.6, "unit": "%"}]}
